Holding throughout (type): functional, cell-based
One test concerns DLD-1. The test is described as follows: Cytotoxicity against human DLD1 cells after 96 hrs by SRB assay. In short, it runs like this:
(§1)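 Monolayer cultures in RPMI 1640 with 10% heat-inactivated FBS and penicillin/streptomycin, 37 °C, 5% CO2. Exponentially growing cells were seeded, then treated 24 h later with serial dilutions (0–30 µM; DMSO or DMF ≤0.5% final) for 96 h. Cells were fixed with 10% TCA at 4 °C, stained with 0.4% SRB and solubilized in 10 mM Tris base; A570 was read. IC50 came from semi-log dose–response curves, ≥3 independent experiments.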
(In general: The SRB assay estimates cell density from bound dye.)

For the next test, the system named is MCF7. Put plainly: Cytotoxicity against human MCF7 cells after 96 hrs by SRB assay. The method, boiled down:
as §1

Test [1] in a line: Cytotoxicity against human A253 cells after 96 hrs by SRB assay. In short, it runs like this: as §1
Another test has as its system A549. The test is described as follows: Cytotoxicity against human A549 cells after 96 hrs by SRB assay. In short, it runs like this:
as §1

For another test, the system named is A2780. Put plainly: Cytotoxicity against human A2780 cells after 96 hrs by SRB assay. In short, it runs like this:
as §1

Test [2] in a line: Cytotoxicity against human 518A2 cells after 96 hrs by SRB assay. The method, boiled down:
as §1

The subject of another test is 8505C. The test is described as follows: Cytotoxicity against human 8505C cells after 96 hrs by SRB assay. The method, boiled down:
as §1

Test [3] can be described thus: Cytotoxicity against human Lipo cells after 96 hrs by SRB assay. In short, it runs like this:
as §1

For a further test, the system named is SW-1736. Put plainly: Cytotoxicity against human SW1736 cells after 96 hrs by SRB assay. The method, boiled down: as §1
The test system of another test is A-431. The test is described as follows: Cytotoxicity against human A431 cells after 96 hrs by SRB assay. The method, boiled down: as §1
Another test deals with HT-29. Put plainly: Cytotoxicity against human HT-29 cells after 96 hrs by SRB assay. The method, boiled down:
as §1

The subject of a further test is HCT-116. The test is described as follows: Cytotoxicity against human HCT116 cells after 96 hrs by SRB assay. The method, boiled down: as §1

Turning to `CCCCCCCCO/N=C1\CC[C@]2(C)[C@H]3C(=O)C=C4[C@@H]5C[C@@](C)(C(=O)OC)CC[C@]5(C)CC[C@@]4(C)[C@]3(C)CC[C@H]2C1(C)C`, the IC50 in the test on DLD-1 is greater than 30 µmol; in the test on MCF7, 26.35 µmol; in test [1], greater than 30 µmol; in the test with A549 it was greater than 30 µmol; in the test on A2780, 19.73 µmol; in test [2], greater than 30 µmol. For the same compound, the IC50 in the test on 8505C was greater than 30 µmol; in test [3], greater than 30 µmol; in the test on SW-1736 it was 17.77 µmol.
In the case of `CCOC(=O)[C@@]1(C)CC[C@]2(C)CC[C@]3(C)C(=CC(=O)[C@@H]4[C@@](C)(CCC(=O)O)[C@H](C(C)(C)O)CC[C@]43C)[C@@H]2C1`, the IC50 (in the test with DLD-1; in the test on MCF7; in test [1]; in the test on A549; in the test on A2780; in test [2]) was greater than 30 µmol in each case. The IC50 (in the test with 8505C; in [3]; in the test with SW-1736) was greater than 30 µmol throughout.
With `CCOC(=O)[C@@]1(C)CC[C@]2(C)CC[C@]3(C)C(=CC(=O)[C@@H]4[C@@]5(C)CCC(=O)OC(C)(C)[C@@H]5CC[C@]43C)[C@@H]2C1`, the IC50 in the test on DLD-1 was greater than 30 µmol; in the test on MCF7 it was 20.58 µmol; in test [1] it was 28.73 µmol; in the test with A549 it was greater than 30 µmol; in the test on A2780, 15 µmol; in test [2], greater than 30 µmol. Moreover, the IC50 in the test on 8505C was greater than 30 µmol; in [3] it was greater than 30 µmol; in the test on SW-1736 it was 12.71 µmol.
Turning to `COC(=O)[C@@]1(C)CC[C@]2(C)CC[C@]3(C)C(=CC(=O)[C@@H]4[C@@]5(C)CC/C(=N\OC(C)C)C(C)(C)[C@@H]5CC[C@]43C)[C@@H]2C1`, the IC50 (in the test on DLD-1; in the test with MCF7; in [1]; in the test with A549; in the test with A2780; in [2]) was greater than 30 µmol in each case. The IC50 (in the test on 8505C; in [3]; in the test with SW-1736) was greater than 30 µmol in each case.
Regarding `CCOC(=O)[C@@]1(C)CC[C@]2(C)CC[C@]3(C)C(=CC(=O)[C@@H]4[C@@]5(C)CC[C@H](OC(=O)CCC(=O)O)C(C)(C)[C@@H]5CC[C@]43C)[C@@H]2C1`, the IC50 in the test on DLD-1 is greater than 30 µmol; in [1], greater than 30 µmol; with A549 it was greater than 30 µmol; in [2], 28.99 µmol; in the test on 8505C, greater than 30 µmol; in test [3], greater than 30 µmol.
As for `COC(=O)[C@@]1(C)CC[C@]2(C)CC[C@]3(C)C(=CC(=O)[C@@H]4[C@@]5(C)CC[C@H](OS(=O)(=O)c6ccc(C)cc6)C(C)(C)[C@@H]5CC[C@]43C)[C@@H]2C1`, the IC50 (in the test with DLD-1; in test [1]; in the test on A549; in test [2]; with 8505C; in test [3]) was greater than 30 µmol in each case.
Take `COC(=O)[C@@]1(C)CC[C@]2(C)CC[C@]3(C)C(=CC(=O)[C@@H]4[C@@]5(C)Cc6nccnc6C(C)(C)[C@@H]5CC[C@]43C)[C@@H]2C1`: the IC50 (in the test on DLD-1; in the test with MCF7; in test [1]; in the test on A549; with A2780; in [2]) was greater than 30 µmol throughout. The IC50 (in the test on 8505C; in [3]; in the test on SW-1736) was greater than 30 µmol each time.
On to `COC(=O)[C@@]1(C)CC[C@]2(C)CC[C@]3(C)C(=CC(=O)[C@@H]4[C@@]5(C)CC[C@H](OC(=O)[C@H](CSC(=O)OC(C)(C)C)NC(=O)OC(C)(C)C)C(C)(C)[C@@H]5CC[C@]43C)[C@@H]2C1`, for which the IC50 (in the test on DLD-1; in [1]; in the test with A549; in test [2]; in the test on 8505C; in test [3]) was greater than 30 µmol each time. For the same compound, the IC50 in the test on SW-1736 is greater than 30 µmol.
As for `COC(=O)[C@@]1(C)CC[C@]2(C)CC[C@]3(C)C(=CC(=O)[C@@H]4[C@@]5(C)CC[C@H](OC(=O)[C@H](CSCc6ccccc6)NC(=O)OC(C)(C)C)C(C)(C)[C@@H]5CC[C@]43C)[C@@H]2C1`, the IC50 (with DLD-1; in test [1]; in the test on A549; in [2]; in the test with 8505C; in test [3]) was greater than 30 µmol throughout. Also, the IC50 with SW-1736 was greater than 30 µmol.
As for `COC(=O)[C@@]1(C)CC[C@]2(C)CC[C@]3(C)C(=CC(=O)[C@@H]4[C@@]5(C)CC[C@H](OC(=O)CCC(=O)O)C(C)(C)[C@@H]5CC[C@]43C)[C@@H]2C1`, the IC50 (with DLD-1; in test [1]; with A549; in test [2]; with 8505C; in [3]) was greater than 30 µmol throughout.
With `C=C(C)[C@@H]1CC[C@]2(C)[C@H](C(=O)C=C3[C@@H]4C[C@@](C)(C(=O)OCC)CC[C@]4(C)CC[C@]32C)[C@@]1(C)CCC(=O)O`, the IC50 (in the test on DLD-1; in the test with MCF7; in test [1]; in the test with A549; in the test with A2780; in test [2]) was greater than 30 µmol in each case. Moreover, the IC50 (with 8505C; in [3]; in the test on SW-1736) was greater than 30 µmol throughout.
On to `CCOC(=O)[C@@]1(C)CC[C@]2(C)CC[C@]3(C)C(=CC(=O)[C@@H]4[C@@]5(C)CC=CC(C)(C)[C@@H]5CC[C@]43C)[C@@H]2C1`, for which the IC50 (in the test on DLD-1; with MCF7; in test [1]; in the test on A549; in the test on A-431; with HT-29) was greater than 30 µmol each time. Further, the IC50 (in [2]; in the test on HCT-116; in test [3]) was greater than 30 µmol in each case.
For `CCOC(=O)[C@@]1(C)CC[C@]2(C)CC[C@]3(C)C(=CC(=O)[C@@H]4[C@@]5(C)C[C@H]6O[C@H]6C(C)(C)[C@@H]5CC[C@]43C)[C@@H]2C1`, the IC50 (with DLD-1; with MCF7; in test [1]; in the test with A549; in the test with A-431; in the test with HT-29) was greater than 30 µmol throughout. Besides, the IC50 (in [2]; with HCT-116; in test [3]) was greater than 30 µmol throughout.
As to `COC(=O)[C@@]1(C)CC[C@]2(C)CC[C@]3(C)C(=CC(=O)[C@@H]4[C@@]5(C)CCC(=O)C(C)(C)[C@@H]5CC[C@]43C)[C@@H]2C1`, the IC50 (in the test with DLD-1; in the test with MCF7; in test [1]; in the test with A549; in the test with A2780; in test [2]) was greater than 30 µmol in each case. Also, the IC50 with 8505C is greater than 30 µmol; in test [3], greater than 30 µmol; in the test with SW-1736, 29.09 µmol.
For the compound `COC(=O)[C@@]1(C)CC[C@]2(C)CC[C@]3(C)C(=CC(=O)[C@@H]4[C@@]5(C)CC[C@H](OC(=O)[C@H](CO[Si](C)(C)C(C)(C)C)NC(=O)OC(C)(C)C)C(C)(C)[C@@H]5CC[C@]43C)[C@@H]2C1`, the IC50 with DLD-1 was greater than 30 µmol; in test [1], 28.59 µmol; in the test on A549, greater than 30 µmol; in test [2], greater than 30 µmol; in the test with 8505C, greater than 30 µmol; in test [3] it was greater than 30 µmol.
As to `CCOC(=O)[C@@]1(C)CC[C@]2(C)CC[C@]3(C)C(=CC(=O)[C@@H]4[C@@]5(C)CCC(=O)C(C)(C)[C@@H]5CC[C@]43C)[C@@H]2C1`, the IC50 (in the test with DLD-1; in the test on MCF7; in test [1]; with A549; in the test on A2780; in test [2]) was greater than 30 µmol in each case. Further, the IC50 (in the test on 8505C; in [3]; in the test on SW-1736) was greater than 30 µmol each time.
With `C=C(C)[C@@H]1CC[C@]2(C)[C@H](C(=O)C=C3[C@@H]4C[C@@](C)(C(=O)OCC)CC[C@]4(C)CC[C@]32C)[C@@]1(C)CCC(=O)OCC`, the IC50 with DLD-1 was greater than 30 µmol; with MCF7 it was 25.42 µmol; in test [1], greater than 30 µmol; in the test on A549 it was greater than 30 µmol; in the test on A2780, 5.89 µmol; in test [2], 9.28 µmol. Moreover, the IC50 in the test on 8505C is greater than 30 µmol; in [3] it was greater than 30 µmol; in the test on SW-1736 it was 26.74 µmol.

These data come from ChEMBL document CHEMBL2151003, “Synthesis and antitumor activity of ring A modified glycyrrhetinic acid derivatives” (Eur J Med Chem, 2011).
